Test system: HEK-293T
Experiment: Multiplex assay against HEK293T
Assay type: toxicity, cell-based
Settings: human
How it was run: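 Cells stained live at seeding with Hoechst33342, BioTracker Green Microtubule Cytoskeleton Dye, MitoTracker Red and Annexin V Alexa Fluor 680 were imaged on a CQ1 microscope at 37°C and 5% CO2 after compound addition. Their classification by CellPathfinder machine-learning gating ran from Hoechst high-intensity objects versus normal cells, to healthy, pyknosed or fragmented nuclei among normal cells, to mitotic or apoptotic among pyknosed cells. Tubulin, mitochondrial-mass and membrane-permeability phenotypes are per cents of healthy-nucleus cells.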

[1] = 12 h, 1 µM, compound concentration 1 uM, replicate 1
[2] = 12 h, 1 µM, compound concentration 1 uM, replicate 2
[3] = 12 h, 10 µM, compound concentration 10 uM, replicate 1
[4] = 12 h, 10 µM, compound concentration 10 uM, replicate 2
[5] = 24 h, 1 µM, compound concentration 1 uM, replicate 1
[6] = 24 h, 1 µM, compound concentration 1 uM, replicate 2
[7] = 24 h, 10 µM, compound concentration 10 uM, replicate 1
[8] = 24 h, 10 µM, compound concentration 10 uM, replicate 2
[9] = 48 h, 1 µM, compound concentration 1 uM, replicate 1
[10] = 48 h, 1 µM, compound concentration 1 uM, replicate 2
[11] = 48 h, 10 µM, compound concentration 10 uM, replicate 1
[12] = 48 h, 10 µM, compound concentration 10 uM, replicate 2

Cc1cc(O)c(-c2ccc([C@@H](C)CN(C)C)cc2)c2c1[nH]c(=O)c1sccc12
Population Apoptotic (%) [1]: 63% | Population Fragmented Nuclei (%) [1]: 14% | Population Healthy Nuclei (%) [1]: 49% | Population Hoechst High Intensity Objects (%) [1]: 27% | Population Membrane Permeable-Phenotype (%) [1]: 0% | Population Mitochondria Different-Phenotype (%) [1]: 90% | Population Mitotic Cells (%) [1]: 36% | Population Normal (%) [1]: 72% | Population Pyknosed Nuclei (%) [1]: 36% | Population Tubulin-Different-Phenotype (%) [1]: 78% | Total Cell Count [1]: 209 | Population Apoptotic (%) [2]: 59% | Population Fragmented Nuclei (%) [2]: 8% | Population Healthy Nuclei (%) [2]: 66% | Population Hoechst High Intensity Objects (%) [2]: 28% | Population Membrane Permeable-Phenotype (%) [2]: 1% | Population Mitochondria Different-Phenotype (%) [2]: 91% | Population Mitotic Cells (%) [2]: 40% | Population Normal (%) [2]: 71% | Population Pyknosed Nuclei (%) [2]: 25% | Population Tubulin-Different-Phenotype (%) [2]: 74% | Total Cell Count [2]: 207 | Population Apoptotic (%) [3]: 53% | Population Fragmented Nuclei (%) [3]: 6% | Population Healthy Nuclei (%) [3]: 44% | Population Hoechst High Intensity Objects (%) [3]: 41% | Population Membrane Permeable-Phenotype (%) [3]: 0% | Population Mitochondria Different-Phenotype (%) [3]: 100% | Population Mitotic Cells (%) [3]: 46% | Population Normal (%) [3]: 58% | Population Pyknosed Nuclei (%) [3]: 48% | Population Tubulin-Different-Phenotype (%) [3]: 60% | Total Cell Count [3]: 268 | Population Apoptotic (%) [4]: 70% | Population Fragmented Nuclei (%) [4]: 7% | Population Healthy Nuclei (%) [4]: 60% | Population Hoechst High Intensity Objects (%) [4]: 28% | Population Mitochondria Different-Phenotype (%) [4]: 94% | Population Mitotic Cells (%) [4]: 29% | Population Normal (%) [4]: 71% | Population Pyknosed Nuclei (%) [4]: 31% | Population Tubulin-Different-Phenotype (%) [4]: 72% | Total Cell Count [4]: 195 | Population Apoptotic (%) [5]: 65% | Population Fragmented Nuclei (%) [5]: 9% | Population Healthy Nuclei (%) [5]: 60% | Population Hoechst High Intensity Objects (%) [5]: 21% | Population Membrane Permeable-Phenotype (%) [5]: 0% | Population Mitochondria Different-Phenotype (%) [5]: 89% | Population Mitotic Cells (%) [5]: 34% | Population Normal (%) [5]: 78% | Population Pyknosed Nuclei (%) [5]: 30% | Population Tubulin-Different-Phenotype (%) [5]: 67% | Total Cell Count [5]: 230 | Population Apoptotic (%) [6]: 68% | Population Healthy Nuclei (%) [6]: 70% | Population Mitochondria Different-Phenotype (%) [6]: 93% | Population Mitotic Cells (%) [6]: 31% | Population Pyknosed Nuclei (%) [6]: 19% | Population Tubulin-Different-Phenotype (%) [6]: 74% | Total Cell Count [6]: 205 | Population Apoptotic (%) [7]: 73% | Population Fragmented Nuclei (%) [7]: 8% | Population Healthy Nuclei (%) [7]: 67% | Population Hoechst High Intensity Objects (%) [7]: 36% | Population Membrane Permeable-Phenotype (%) [7]: 1% | Population Mitochondria Different-Phenotype (%) [7]: 92% | Population Mitotic Cells (%) [7]: 26% | Population Normal (%) [7]: 63% | Population Pyknosed Nuclei (%) [7]: 24% | Population Tubulin-Different-Phenotype (%) [7]: 70% | Total Cell Count [7]: 290 | Population Apoptotic (%) [8]: 85% | Population Fragmented Nuclei (%) [8]: 7% | Population Healthy Nuclei (%) [8]: 69% | Population Hoechst High Intensity Objects (%) [8]: 25% | Population Membrane Permeable-Phenotype (%) [8]: 0% | Population Mitochondria Different-Phenotype (%) [8]: 93% | Population Mitotic Cells (%) [8]: 14% | Population Normal (%) [8]: 74% | Population Pyknosed Nuclei (%) [8]: 23% | Population Tubulin-Different-Phenotype (%) [8]: 80% | Total Cell Count [8]: 203 | Population Apoptotic (%) [9]: 86% | Population Fragmented Nuclei (%) [9]: 13% | Population Healthy Nuclei (%) [9]: 65% | Population Hoechst High Intensity Objects (%) [9]: 24% | Population Membrane Permeable-Phenotype (%) [9]: 0% | Population Mitochondria Different-Phenotype (%) [9]: 90% | Population Mitotic Cells (%) [9]: 13% | Population Normal (%) [9]: 75% | Population Pyknosed Nuclei (%) [9]: 20% | Population Tubulin-Different-Phenotype (%) [9]: 76% | Total Cell Count [9]: 249 | Population Apoptotic (%) [10]: 69% | Population Fragmented Nuclei (%) [10]: 16% | Population Healthy Nuclei (%) [10]: 67% | Population Hoechst High Intensity Objects (%) [10]: 25% | Population Mitochondria Different-Phenotype (%) [10]: 96% | Population Mitotic Cells (%) [10]: 30% | Population Normal (%) [10]: 74% | Population Pyknosed Nuclei (%) [10]: 16% | Population Tubulin-Different-Phenotype (%) [10]: 70% | Total Cell Count [10]: 212 | Population Apoptotic (%) [11]: 86% | Population Fragmented Nuclei (%) [11]: 15% | Population Healthy Nuclei (%) [11]: 64% | Population Hoechst High Intensity Objects (%) [11]: 40% | Population Membrane Permeable-Phenotype (%) [11]: 1% | Population Mitochondria Different-Phenotype (%) [11]: 92% | Population Mitotic Cells (%) [11]: 13% | Population Normal (%) [11]: 59% | Population Pyknosed Nuclei (%) [11]: 20% | Population Tubulin-Different-Phenotype (%) [11]: 54% | Total Cell Count [11]: 298 | Population Apoptotic (%) [12]: 87% | Population Fragmented Nuclei (%) [12]: 13% | Population Healthy Nuclei (%) [12]: 58% | Population Hoechst High Intensity Objects (%) [12]: 34% | Population Membrane Permeable-Phenotype (%) [12]: 0% | Population Mitochondria Different-Phenotype (%) [12]: 100% | Population Mitotic Cells (%) [12]: 12% | Population Normal (%) [12]: 65% | Population Pyknosed Nuclei (%) [12]: 28% | Population Tubulin-Different-Phenotype (%) [12]: 73% | Total Cell Count [12]: 223

CC(F)(F)CN1CCOc2c(nn(-c3ccccc3Cl)c2-c2ccc(Cl)cc2)C1=O
Population Apoptotic (%) [1]: 29% | Population Healthy Nuclei (%) [1]: 77% | Population Membrane Permeable-Phenotype (%) [1]: 0% | Population Mitochondria Different-Phenotype (%) [1]: 43% | Population Mitotic Cells (%) [1]: 70% | Population Normal (%) [1]: 93% | Population Pyknosed Nuclei (%) [1]: 12% | Total Cell Count [1]: 397 | Population Apoptotic (%) [2]: 64% | Population Healthy Nuclei (%) [2]: 78% | Population Mitochondria Different-Phenotype (%) [2]: 53% | Population Mitotic Cells (%) [2]: 35% | Population Normal (%) [2]: 91% | Population Pyknosed Nuclei (%) [2]: 16% | Total Cell Count [2]: 369 | Population Apoptotic (%) [3]: 57% | Population Healthy Nuclei (%) [3]: 73% | Population Membrane Permeable-Phenotype (%) [3]: 0% | Population Mitochondria Different-Phenotype (%) [3]: 78% | Population Mitotic Cells (%) [3]: 42% | Population Normal (%) [3]: 89% | Population Pyknosed Nuclei (%) [3]: 22% | Total Cell Count [3]: 384 | Population Apoptotic (%) [4]: 43% | Population Healthy Nuclei (%) [4]: 75% | Population Mitochondria Different-Phenotype (%) [4]: 84% | Population Mitotic Cells (%) [4]: 56% | Population Normal (%) [4]: 94% | Population Pyknosed Nuclei (%) [4]: 18% | Total Cell Count [4]: 397 | Population Apoptotic (%) [5]: 25% | Population Healthy Nuclei (%) [5]: 79% | Population Membrane Permeable-Phenotype (%) [5]: 0% | Population Mitochondria Different-Phenotype (%) [5]: 22% | Population Mitotic Cells (%) [5]: 74% | Population Normal (%) [5]: 97% | Population Pyknosed Nuclei (%) [5]: 11% | Total Cell Count [5]: 568 | Population Apoptotic (%) [6]: 43% | Population Healthy Nuclei (%) [6]: 84% | Population Mitochondria Different-Phenotype (%) [6]: 31% | Population Mitotic Cells (%) [6]: 56% | Population Normal (%) [6]: 93% | Population Pyknosed Nuclei (%) [6]: 8% | Total Cell Count [6]: 478 | Population Apoptotic (%) [7]: 57% | Population Healthy Nuclei (%) [7]: 76% | Population Membrane Permeable-Phenotype (%) [7]: 0% | Population Mitochondria Different-Phenotype (%) [7]: 71% | Population Mitotic Cells (%) [7]: 42% | Population Normal (%) [7]: 92% | Population Pyknosed Nuclei (%) [7]: 15% | Total Cell Count [7]: 450 | Population Apoptotic (%) [8]: 41% | Population Healthy Nuclei (%) [8]: 80% | Population Mitochondria Different-Phenotype (%) [8]: 79% | Population Mitotic Cells (%) [8]: 58% | Population Normal (%) [8]: 94% | Total Cell Count [8]: 477 | Population Apoptotic (%) [9]: 22% | Population Healthy Nuclei (%) [9]: 77% | Population Membrane Permeable-Phenotype (%) [9]: 1% | Population Mitochondria Different-Phenotype (%) [9]: 14% | Population Mitotic Cells (%) [9]: 77% | Population Normal (%) [9]: 99% | Population Pyknosed Nuclei (%) [9]: 7% | Total Cell Count [9]: 1015 | Population Apoptotic (%) [10]: 25% | Population Healthy Nuclei (%) [10]: 79% | Population Mitochondria Different-Phenotype (%) [10]: 23% | Population Mitotic Cells (%) [10]: 74% | Population Normal (%) [10]: 97% | Total Cell Count [10]: 734 | Population Apoptotic (%) [11]: 55% | Population Healthy Nuclei (%) [11]: 74% | Population Membrane Permeable-Phenotype (%) [11]: 0% | Population Mitochondria Different-Phenotype (%) [11]: 62% | Population Mitotic Cells (%) [11]: 44% | Population Normal (%) [11]: 93% | Total Cell Count [11]: 540 | Population Apoptotic (%) [12]: 35% | Population Healthy Nuclei (%) [12]: 78% | Population Mitochondria Different-Phenotype (%) [12]: 68% | Population Mitotic Cells (%) [12]: 65% | Population Pyknosed Nuclei (%) [12]: 11% | Total Cell Count [12]: 558

Source: ChEMBL document CHEMBL5058577, “EUbOPEN Chemogenomics Library 2 (Multiplex)” (2022)
